Entries after “also recorded” stand apart in the source; their conditions may differ.
Tests used:
Hut78 cells = assay type: cell-based, human; settings: for reduction of Hut78 cell viability (in words): Figure 5a
p38γ = target: T1, p38γ (Homo sapiens, UniProt P53778); experiment: ADP-Glo in vitro kinase assay; assay type: biochemical; settings: for inhibition of p38γ kinase activity (in words): cell-free ADP-Glo, 1 μmol/L and 10 μmol/L, Figure 5c
T1 sequence (P53778 1-367): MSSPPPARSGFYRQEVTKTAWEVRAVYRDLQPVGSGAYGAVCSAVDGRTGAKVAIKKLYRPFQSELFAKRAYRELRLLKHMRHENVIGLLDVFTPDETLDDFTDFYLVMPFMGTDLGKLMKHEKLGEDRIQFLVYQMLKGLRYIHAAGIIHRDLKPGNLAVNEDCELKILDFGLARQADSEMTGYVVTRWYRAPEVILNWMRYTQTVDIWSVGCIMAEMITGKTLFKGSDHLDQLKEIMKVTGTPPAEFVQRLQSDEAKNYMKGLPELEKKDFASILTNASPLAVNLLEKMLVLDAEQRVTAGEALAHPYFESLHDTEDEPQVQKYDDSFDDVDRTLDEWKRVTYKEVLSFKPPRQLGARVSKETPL

CTCL cells = experiment: Cell killing of CTCL cells; assay type: cell-based; settings: Homo sapiens, read-out: IC50 for cell killing on the CTCL cells
Outline: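 Hut78, HH and H9 CTCL cell lines were exposed to varying concentrations of test compound for 72 hours. Viability was read by CellTiterGlo and normalized to DMSO control. IC50 was derived from dose-response data. There were three independent experiments, each averaged from triplicates.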

| IC50 (p38γ) | Structure (SMILES) | influence on viability of Hut78 cells (in words) (Hut78 cells; up to approximately 10 μmol/L, 72 hours) | inhibition of p38γ kinase activity (in words) (p38γ) | reduction of Hut78 cell viability (in words) (Hut78 cells) | IC50 (CTCL cells) |
| --- | --- | --- | --- | --- | --- |
| – | Cc1nc(NC(=O)N2CCC[C@H]2C(N)=O)sc1-c1csc(C(C)(C)C)n1 [A66] | no influence on the viability of Hut78 cells; also recorded: does not affect cell viability | no inhibitory kinase activities against p38γ; also recorded: does not inhibit in vitro activity of p38γ | – | – |
| – | Cn1c(=O)n(-c2ccc(C(C)(C)C#N)cc2)c2c3cc(-c4cnc5ccccc5c4)ccc3ncc21 [BEZ235] | – | no inhibitory kinase activities against p38γ | only modest reduction of cell viability | – |
| – | CS(=O)(=O)N1CCN(Cc2cc3nc(-c4cccc5[nH]ncc45)nc(N4CCOCC4)c3s2)CC1 [GDC0941] | – | no inhibitory kinase activities against p38γ | only modest reduction of cell viability | – |
| > 125 µM | Cc1ccc(=O)n(-c2ccccc2)c1 [pirfenidone] | – | – | – | > 125 µM |

From PMC7269016 (The Journal of investigative dermatology, 2018)
